KCNK9 block: blocks the human KCNK9 two-pore domain potassium channel. Q9NPC2. HEK293 KCNK9, FluxOR thallium flux fluorescence; active compounds read low. B-score at 10 µM. 310,000 compounds, 1.2% hits. AID 488922;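 active = ratio B-score over 3 SD below the library mean, with starting fluorescence within 5 SD of its mean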;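 note: negative B-score means less thallium flux so channel inhibition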
KCNQ1 block: inhibitors of human KCNQ1 potassium channel; CHO-K1 KCNQ1, FluxOR thallium flux fluorescence; active compounds read high; B-score at 10 µM; 310,000 compounds, 1.3% hits;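 active = compounds whose thallium flux B-score, printed positive for inhibition, exceeds three library SD while starting fluorescence stays within three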;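 note: channel opened by potassium depolarization with thallium stimulus after 20 min compound exposure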
Kir21 block: inhibitors of mouse Kir2.1 inward-rectifier potassium channel; AID 1672; HEK293-Kir2.1, FluxOR thallium flux fluorescence; active compounds read low; P35561; B-score at 10 µM; 310,000 compounds, 0.85% hits;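 active = fluorescence ratio B-score at or below minus 3 SD of library scores, with starting-brightness B-score within 2 SD, cut at about -4.2 in these data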;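 note: channel flux triggered by added potassium and thallium sulfate stimulus; B-score of peak minus minimum fluorescence over baseline after thallium stimulus; more negative B-score means stronger Kir2.1 block with less thallium influx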
KCNQ1 act: human KCNQ1 channel potentiation or activation; P51787; CHO-K1 KCNQ1, thallium flux FluxOR fluorescence; active compounds read high; B-score at 10 µM; 310,000 compounds, 0.35% hits; AID 2648;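 active = fluorescence ratio B-score, a plate-corrected score, at least three library SD, with initial intensity B-score within 5 SD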
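Assay system: stable KCNQ1 CHO-K1 line; medium: assay buffer, equal DMSO in all wells; timing: 90 min dye loading and 20 min compound exposure, both at room temperature; technique: kinetic FluxOR thallium fluorescence, 10-s 1-Hz baseline, 110-s post-stimulus read; read-out basis: B score of baseline-normalized fluorescence ratio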
hERG protect: hERG (human) protection from proarrhythmic block. activation (rescue from dofetilide block), less the hit threshold, % at 10 µM. CHO-hERG, FluxOR thallium flux, dofetilide IC70 present. 310,000 compounds, 0.51% hits. Q12809;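 active = activation above the mean of controls blocked by dofetilide plus 5 SD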;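 note: thallium influx through hERG after potassium depolarization seen as dye fluorescence rise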
KCNK3 inh: human KCNK3 channel inhibition, primary screen. O14649. CHO-KCNK3 thallium flux, FluxOR fluorescence; active compounds read low. B-score at 10 µM. 340,000 compounds, 0.84% hits;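 active = B-score under library mean minus 4 SD, starting fluorescence ratio at most library mean plus 5 SD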;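 note: more negative B-score means stronger inhibition of thallium flux through KCNK3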
KCNK3 confirm: confirmation of human KCNK3 two-pore domain potassium channel inhibitors. CHO-KCNK3 thallium flux, FluxOR fluorescence; 0% buffer, 100% carvedilol maximal block. ratio percent of control, % at 10 µM. shares compounds with KCNK3 inh. 2,400 compounds, 99% hits;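 active = ratio percent of control, averaged over triplicates, above buffer control mean plus 5 SD, cut at about 64% in these data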;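 note: ratio is the fluorescence rise from min to max over baseline after thallium stimulus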
KCNK3 uninduced: activity in cells without induced KCNK3 expression | shares compounds with KCNK3 inh | non-induced KCNK3 parental cells, FluxOR thallium flux; active compounds read low | thallium flux ratio (lower = more inhibition) at 10 µM | 2,400 compounds, 40% hits | AID 651747;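 active = thallium flux ratio, averaged over three wells, more than 5 SD below the buffer control mean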;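 note: host cells are CHO cells without KCNK3 induction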
Each line names hits and unclear results; the compound was inactive in the other large screens (follow-up assays come after a bar, where shown). Hits are enriched below; roughly 3.8% of the tested compounds scored in any of these assays.

Cc1ccc(NC(=O)c2ccc(OC(=O)COc3ccc(Cl)cc3C)cc2)cc1	none
O=C(NCc1ccco1)c1ccc(CS(=O)Cc2ccc(Cl)cc2)o1 (centres undefined)	none
COc1ccc(OCC(=O)Nc2cccc(NC(=O)c3ccco3)c2)cc1	none
O=C(Nc1ccc([N+](=O)[O-])cc1Cl)c1cc(Cl)ccc1O	none (no result: KCNK9 block, KCNQ1 block, Kir21 block, KCNQ1 act, hERG protect)
O=C1C(Cl)=C(N2CCCCCC2)C(=O)N1c1ccccc1	none
COc1ccc(Cl)cc1C(=O)NCCCSc1ccccc1	KCNK3 inh -9.2 | KCNK3 confirm 112 | KCNK3 uninduced 0.16
COC(=O)C(=N/Nc1ccccc1C(=O)OC)/C(C)=N/O	none
c1ccc(CN2CCN(c3nc4ccccc4c4ccccc34)CC2)cc1	KCNK3 inh -11 | KCNK3 confirm 98 | KCNK3 uninduced inactive
O=C(Nc1ccc2nc(C3CC3)n(Cc3ccc(F)cc3)c(=O)c2c1)c1ccco1	KCNK3 inh -9.86 | KCNK3 confirm 89.0 | KCNK3 uninduced inactive
O=C(Nc1ccc(Cl)cc1)N1CCC(c2nc(-c3ccccc3Cl)no2)CC1	KCNK3 inh -8.71 | KCNK3 confirm 108.3 | KCNK3 uninduced 0.137
CCOC(=O)c1cc2sccc2n1CC(=O)c1ccc2c(c1)OCCO2	KCNK3 inh -9.5 | KCNK3 confirm 89 | KCNK3 uninduced inactive
COc1ccccc1N1N=C(C(=O)c2ccccc2)C2C(=O)N(c3ccc(Br)cc3)C(=O)C21 (centres undefined)	none
CCc1cc(=O)oc2c3c(cc(OCC(=O)NCCCOC)c12)OC(C)(C)CC3	none
Cc1ccc(Nc2nc(N)nc(-c3oc4ccccc4c3C)n2)cc1	none
Cc1c(Cl)cccc1NC(=S)NCC1COc2ccccc2O1 (centres undefined)	KCNK3 inh -8.9 | KCNK3 confirm 125 | KCNK3 uninduced 0.14
Cc1ccc(C)c(C(=O)COC(=O)c2c(-c3ccccc3)noc2C)c1	KCNK3 inh -14.3 (no result: KCNK9 block, KCNQ1 block, Kir21 block, KCNQ1 act, hERG protect) | KCNK3 confirm 135.7 | KCNK3 uninduced inactive
CC(=O)NC(CC(=O)Nc1nc(-c2ccc(N(C)S(C)(=O)=O)cc2)cs1)c1ccccc1 (centres undefined)	KCNK3 inh -10.5 | KCNK3 confirm 59.0 | KCNK3 uninduced inactive
Cc1ccc(NC(=O)c2ncn(CCCN(C)CCc3ccccn3)n2)cc1C	none (no result: KCNK9 block, KCNQ1 block, Kir21 block, KCNQ1 act, hERG protect)
Cn1cc([C@@H]2C[C@H]3CN(Cc4cccc(Cl)c4)C(=O)[C@]34CCCN24)c(-c2ccccc2)n1	KCNK9 block -7.27, KCNK3 inh -9.73 | KCNK3 confirm 99.7 | KCNK3 uninduced inactive
COc1ccc(OC)c(C(=O)COC(=O)c2cc(C)oc2C)c1	KCNK3 inh -10 | KCNK3 confirm 119 | KCNK3 uninduced inactive
COc1cc2c(cc1OC)C(c1ccccc1)N(C(=O)c1ccco1)CC2 (centres undefined)	KCNK3 inh -10.7 | KCNK3 confirm 96.7 | KCNK3 uninduced inactive
COc1ccc(S(=O)(=O)NC2CCCCCC2)cc1C(N)=O	none
O=C(Cn1nnc(-c2cccs2)n1)NNC(=O)c1ccccc1Cl	none
O=C1/C(=C/C=C/c2ccccc2)Oc2c1ccc(O)c2CN1CCN(CCO)CC1	none
COCCn1c(SCc2cccc(F)c2)nc2cc(C(=O)OC)ccc2c1=O	KCNK3 inh -9 | KCNK3 confirm 107 | KCNK3 uninduced inactive
N=c1n(Cc2ccc(Cl)cc2)c2ccccc2n1CC(O)COc1ccccc1 (centres undefined)	Kir21 block -9.61, KCNK3 inh -11.9 | KCNK3 confirm 123.0 | KCNK3 uninduced inactive
Cc1nn(CCCC(=O)Nc2cc(Oc3ccc(F)cc3)cc([N+](=O)[O-])c2)c(C)c1[N+](=O)[O-]	KCNK3 inh -8.9 | KCNK3 confirm 125 | KCNK3 uninduced inactive
COc1ccc(CC/C(C)=N\NC(N)=O)cc1	none
O=C(Cc1ccccc1F)Nc1ccccc1N1CCCC1	KCNK3 inh -9.07 | KCNK3 confirm 89.3 | KCNK3 uninduced inactive

Screening results as filed in PubChem.
